Assay results reported in ChEMBL document CHEMBL1141224, “Parallel solution-phase and microwave-assisted synthesis of new S-DABO derivatives endowed with subnanomolar anti-HIV-1 activity” (J Med Chem, 2005).
Activity calls are given as the source filed them. No cut-off for these calls is given here.

Key:
MT4 [1] = assay: Cytotoxicity against MT4 cells by MTT method; format: functional; conditions: Homo sapiens
Method in brief: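 Mock-infected MT-4 cells exposed to graded drug concentrations. Viability assessed by MTT colorimetric method at day 5. CC50 is the concentration causing 50% death of noninfected cells. Mean of at least two experiments.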

[2] = system: Human immunodeficiency virus 1; assay: Antiviral activity against HIV1 IRLL98 mutant strain infected MT4 cells by MTT method; format: functional, organism-based; conditions: Human immunodeficiency virus 1, IRLL98, MT4
Method in brief: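 MT-4 cells infected with the HIV-1 mutant strain, or mock-infected for cytotoxicity, in the presence of a range of drug concentrations. Viable cells were counted by MTT colorimetric assay on day 5 post-infection. EC50 is the concentration that blocks 50% of HIV-induced cell death. Values are the mean of at least two experiments. IRLL98 carries RT mutations K101Q, Y181C and G190A, plus NRTI mutations.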

[3] = system: Human immunodeficiency virus 1; assay: Antiviral activity against wild type HIV1 NL4-3 infected MT4 cells by MTT method; format: functional, organism-based; conditions: Human immunodeficiency virus 1, NL4-3, MT4
Method in brief: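 MT-4 lymphoid cells infected with HIV-1 NL4-3 in the presence of graded drug concentrations. Viable cells counted by MTT colorimetric assay at day 5 post-infection. EC50 is the concentration protecting 50% of cells from HIV-induced death. Mean of at least two experiments.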

[4] = system: Human immunodeficiency virus 1; assay: Antiviral activity against HIV1 K103N mutant strain infected MT4 cells by MTT method at 62 uM; format: functional; conditions: Human immunodeficiency virus 1, K103N
Method in brief: (§1)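 MT-4 cells infected with the mutant HIV-1 strain and treated with compound. Viable cells were measured by MTT colorimetric assay on day 5 post-infection. The value is the percent inhibition of HIV-induced cell death at the stated micromolar concentration. Values are the mean of at least two experiments.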

[5] = system: Human immunodeficiency virus 1; assay: Antiviral activity against HIV1 Y188L mutant strain infected MT4 cells by MTT method; format: functional, organism-based; conditions: Human immunodeficiency virus 1, Y188L, MT4
[6] = biological target: Human immunodeficiency virus type 1 reverse transcriptase (Human immunodeficiency virus 1) (UniProt Q72547)
[7] = system: Human immunodeficiency virus type 1 reverse transcriptase (Human immunodeficiency virus 1), Q72547 [K103N]; assay: Inhibition of K103N mutant HIV1 reverse transcriptase by [3H]dTTP poly(rA)/oligo(dT) incorporation at 400 uM
Method in brief: (§2)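 RNA-dependent DNA polymerase assay of recombinant RT at 5–10 nM. Template: poly(rA)/oligo(dT) (0.3 μM 3'-OH ends) with 10 μM [3H]-dTTP. Run 10 min at 37 °C with increasing inhibitor. TCA-precipitated product was counted on GF/C filters. Highest concentration tested was 400 μM.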

[8] = system: Human immunodeficiency virus type 1 reverse transcriptase (Human immunodeficiency virus 1), Q72547 [Y181I]; assay: Inhibition of Y181I mutant HIV1 reverse transcriptase by [3H]dTTP poly(rA)/oligo(dT) incorporation at 400 uM; method in brief: as §2
[9] = system: Human immunodeficiency virus 1; assay: Antiviral activity against HIV1 K103N mutant strain infected MT4 cells by MTT method; format: functional, organism-based; conditions: Human immunodeficiency virus 1, K103N
[10] = system: Human immunodeficiency virus type 1 reverse transcriptase (Human immunodeficiency virus 1), Q72547 [K103N]
[11] = system: Human immunodeficiency virus type 1 reverse transcriptase (Human immunodeficiency virus 1), Q72547 [Y181I]
[12] = system: Human immunodeficiency virus 1; assay: Antiviral activity against wild type HIV1 NL4-3 infected MT4 cells by MTT method at 2.3 uM; format: functional; conditions: Human immunodeficiency virus 1, NL4-3, MT4
Method in brief: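 MT-4 cells infected with HIV-1 NL4-3 and exposed to drug. Viable cells measured by MTT assay at day 5 post-infection. Result given as percent inhibition of HIV-induced cell death at the stated micromolar concentration. Mean of at least two experiments.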

MT4 [13] = assay: Cytotoxicity against MT4 cells by MTT method at 11 uM; format: functional, Homo sapiens
[14] = biological target: Human immunodeficiency virus type 1 reverse transcriptase (Human immunodeficiency virus 1) (UniProt Q72547); assay: Inhibition of wild type HIV1 reverse transcriptase by [3H]dTTP poly(rA)/oligo(dT) incorporation at 400 uM; method in brief: as §2
[15] = system: Human immunodeficiency virus 1; assay: Antiviral activity against HIV1 IRLL98 mutant strain infected MT4 cells by MTT method at 11 uM; format: functional; conditions: Human immunodeficiency virus 1, IRLL98, MT4; method in brief: as §1

Row | SMILES | CC50 (MT4 [1]) [µM] | EC50 [2] [µM] | EC50 [3] [µM] | inhibition at 62 µM [4] [%] | EC50 [5] [µM] | ID50 [6] [µM] | ID50 [7] | ID50 [8] | EC50 [9] [µM] | ID50 [10] [µM] | ID50 [11] [µM] | inhibition at 2.3 µM [12] [%] | Activity (MT4 [13]) [%] | ID50 [14] | inhibition at 11 µM [15] [%]
1 | Cc1c(O)nc(SCc2ccc(C(C)C)cc2)nc1Cc1c(F)cccc1F | > 62 | 16 | 0.58 | 33 | > 62 | 3 | inactive | inactive |  |  |  |  |  |  | 
2 | COc1ccc(CSc2nc(Cc3c(Cl)cccc3Cl)c(C)c(=O)[nH]2)cc1 | 32 | 0.047 | 0.007 |  | > 32 | 0.004 |  |  | 4.7 | 102 | 150 |  |  |  | 
3 | Cc1c(O)nc(SCc2ccc(C(C)C)cc2)nc1Cc1c(Cl)cccc1Cl |  | > 57 |  |  | > 58 |  | inactive | inactive | > 58 |  |  | 35 | 45 | inactive | 
4 | CCCCOc1ccc(CSc2nc(O)c(C)c(Cc3c(Cl)cccc3Cl)n2)cc1 | 3.1 |  | > 3.1 |  | > 3.1 | 2.8 | inactive | inactive | > 3.1 |  |  |  |  |  | 34
